Screens from PubChem.
The entries come from a sample that favours hits as a whole.
L major viab – reduces viability of Leishmania major promastigotes. resazurin fluorescence viability. inhibition, % at 10 µM. AID 1063. hit rate 9% among 200,000; in the data active = inhibition above about 50%;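 also: promastigotes grown with compound for 44 hours at 28 °C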
MPTP inh – inhibitors of mitochondrial permeability transition pore | inhibition, % at 10 µM | hit rate 1.4% among 360,000 | AID 602449 | isolated mouse mitochondria, Ca2+ swelling absorbance, 30 min;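 active = inhibition of 50% or more, scaled per plate between neutral and stimulator controls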;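 also: 0% = DMSO wells given calcium and 100% = 1 mM EGTA wells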
T cruzi repl – T. cruzi replication inhibition; hit rate 1.4% among 300,000; T. cruzi beta-gal in NIH3T3, luminescence, 90 h; inhibition, % (test concentration not listed);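 active = mean inhibition across valid replicates above about 55%, limit read from the data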;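 also: signal also drops with host cell toxicity which is not excluded here; 0% = plate median of DMSO wells and 100% = zero luminescence signal; higher percent means less beta-gal luminescence so fewer parasites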
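Test system: β-gal T. cruzi (Tulahuen C4) inside NIH/3T3 cells / Quantity: 5,000 cells/well / Measured by: luminescence from GalScreen with 0.05% NP40, read after 60 min / Medium: DMEM plus 2% FBS / Measure: parasite load inhibition, % / Reagent: Tulahuen C4 trypomastigotes, 5000/well / Schedule: co-culture of at least 90 h after 3 h attachment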
DTT redox prof – compounds producing H2O2 with reducing agent – biochemical, NIH compound library profiling, artefact control for MLSCN library redox annotation, primary screen; DTT-dependent redox cycling H2O2, phenol red/HRP absorbance; 100% = 100 µM peroxide control, 0% = buffer; activation, % at 10 µM; hit rate 0.03% among 200,000;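 active = activation of at least 50% relative to the plate's high and low controls in the primary single-dose screen; inactive = activation below 50%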;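 also: compound incubated with DTT at 0.8 mM final as the reducing agent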
Lipid droplet – modulators of hepatic lipid droplet formation | AML12 mouse hepatocytes, oleate lipid droplets, BODIPY imaging | inhibition, % at 6.5 µM | hit rate 0.4% among 240,000;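 active = lipid droplet intensity inhibited by at least 50%, with more than 500 cells counted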
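Technique: fluorescence imaging, 20x objective, two fields per well / Assay system: AML12 hepatocytes (mouse) / Measure: % inhibition of lipid droplet signal / Doses: 6.5 µM single-point dosing / Incubation: overnight exposure / Reagent: 100 µM oleic acid challenge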
Active calls of the source: *; . = no result shown.

SMILES	L major viab	MPTP inh	T cruzi repl	DTT redox prof	Lipid droplet
COc1cc(CNCCc2ccccc2)cc(Br)c1OCC(=O)Nc1ccccc1C	99.8*	3.3	49.5	-0.3	-1.9
COc1cc(S(=O)(=O)Nc2ccc(C)cc2)ccc1NC(=O)c1ccncc1	22.7	0.8	0.7	-0.3	-9.1
O=C1CCN(Cl)C(=O)N1Cl	.	-1.9	.	.	.
C/C(=N\NC(=O)Cn1c(-c2ccccn2)nc2ccccc21)c1ccccc1	67.9*	1.3	11.0	-0.6	-7.5
CCOC(=O)c1nc(Nc2cc(C)cc(C)c2)c2ccccc2n1	51.9*	9.4	56.1*	-1.1	16.4
Cc1ccccc1NS(=O)(=O)c1cccc2nsnc12	.	0.1	0.6	.	.
CC1(C2CC2)NC(=O)N(CC(=O)Nc2ccc(C(F)(F)F)cc2)C1=O (configuration not stated)	.	-1.8	.	.	.
O=C(COC(=O)CCSc1ccccc1)Nc1ccc(F)cc1Cl	53.4*	2.2	-7.3	0.6	-5.6
Cc1nn(CCC(=O)NNC(=S)Nc2ccc(Cl)cc2)c(C)c1[N+](=O)[O-]	-5.4	23.4	-11.5	-0.1	13.5
Cc1ccc(C)c2[nH]c(=O)c(CN(Cc3cccs3)C(=S)NCc3ccco3)cc12	70.3*	-0.3	-2.5	0.2	-8.1
O=C(CCSc1ccc(Cl)cc1)N1CCN(c2ccc(O)cc2)CC1	.	4.6	63.2*	.	-8.2
O=C(NCc1ccncc1)C(=O)NCC(c1ccco1)N1CCN(c2ccccc2F)CC1 (configuration not stated)	51.7*	-0.2	8.3	-0.1	1.3
CN(C(=O)c1cccc(NC(=O)Cc2cccc(NC(=O)C3CCN(C(=O)c4ccccc4)CC3)c2)c1)C1CC1	.	-0.8	.	.	.
O=C(CN1CCN(c2ccc(O)cc2)CC1)Nc1cc(S(=O)(=O)N2CCCC2)ccc1Cl	42.4	0.1	6.9	-0.3	-12.7
NNc1nc2ccc(F)cc2s1	96.4*	3.5	2.5	-0.1	-0.9
CCOC(=O)c1c(NC(=O)C2=C(C)NC(=S)NC2c2ccc(C)cc2)sc(C)c1C (configuration not stated)	80.6*	1.5	39.2	0.5	22.2
CCOC(=O)c1nnn(-c2ccccc2)c1C	-4.3	-0.7	-10.1	1.8	-1.5
CCCCNC(=O)COC(=O)CCC(=O)c1ccc(Cl)cc1	-7.0	0.9	-1.0	0.0	-22.2
COc1ccc(-c2nc(CN(C)C(C)c3ccon3)c(C)o2)c(C)c1C (configuration not stated)	5.7	-2.1	7.5	-0.5	6.5
CN1CCN(CCOc2ccc(Cc3ccccc3)cc2)CC1	.	1.3	54.8*	.	-8.3
CCOC(=O)c1cnc(SC)nc1Oc1cccc(NS(=O)(=O)c2ccccc2)c1	7.1	1.1	56.3*	-0.8	.
CC(=O)Nc1ccc2c(c1)C(C)(C)C(C)N2C (configuration not stated)	94.3*	.	43.6	-0.9	14.1
CCCCCCCCC(=O)c1c(OC)oc(C=O)cc1=O	.	1.4	.	.	.
Cc1ccncc1CNC(=O)c1ccccc1	.	-0.3	.	.	.
COc1ccc(OC)c(-c2nc(CN3CCCCC3c3cccnc3)c(C)o2)c1 (configuration not stated)	7.8	-2.5	59.4*	-0.6	-15.5
COc1ccc(S(=O)(=O)N(C)C)cc1NC(=O)Cc1c[nH]c2ccccc12	10.5	-2.5	-11.3	-1.0	-0.7
COc1c(Cl)cc(Cl)cc1C(=O)Nc1ccc(CN2CCCCC2)cc1	100.2*	-0.8	56.2*	-0.6	-20.0
CN(C)S(=O)(=O)c1ccc(Cl)c(NC(=O)COC(=O)c2ccc3c(c2)NC(=O)CS3)c1	.	5.9	-6.2	.	-0.1
